Ki and Ratio Ki data for 13 compounds are collected here from ChEMBL document CHEMBL1143997, “Further structural optimization of cis-(6-benzhydryl-piperidin-3-yl)-benzylamine and 1,4-diazabicyclo[3.3.1]nonane derivatives by introducing an exocyclic hydroxyl group: interaction with dopamine, serotonin, and norepinephrine transporters” (Bioorg Med Chem, 2008).

The target in assay [1] is T1, Sodium-dependent dopamine transporter (Rattus norvegicus, UniProt P23977). The experiment in a line: Displacement of [3H]WIN-from DAT in rat striatum. In short, it runs like this: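 Compounds dissolved in DMSO, diluted in 10% DMSO, final 0.5% DMSO. At least five concentrations in triplicate spaced around IC50. IC50 from nonlinear curve fitting, converted to Ki by Cheng-Prusoff. Mean ± SEM of 3–8 independent experiments.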
T1 sequence (P23977 whole entry): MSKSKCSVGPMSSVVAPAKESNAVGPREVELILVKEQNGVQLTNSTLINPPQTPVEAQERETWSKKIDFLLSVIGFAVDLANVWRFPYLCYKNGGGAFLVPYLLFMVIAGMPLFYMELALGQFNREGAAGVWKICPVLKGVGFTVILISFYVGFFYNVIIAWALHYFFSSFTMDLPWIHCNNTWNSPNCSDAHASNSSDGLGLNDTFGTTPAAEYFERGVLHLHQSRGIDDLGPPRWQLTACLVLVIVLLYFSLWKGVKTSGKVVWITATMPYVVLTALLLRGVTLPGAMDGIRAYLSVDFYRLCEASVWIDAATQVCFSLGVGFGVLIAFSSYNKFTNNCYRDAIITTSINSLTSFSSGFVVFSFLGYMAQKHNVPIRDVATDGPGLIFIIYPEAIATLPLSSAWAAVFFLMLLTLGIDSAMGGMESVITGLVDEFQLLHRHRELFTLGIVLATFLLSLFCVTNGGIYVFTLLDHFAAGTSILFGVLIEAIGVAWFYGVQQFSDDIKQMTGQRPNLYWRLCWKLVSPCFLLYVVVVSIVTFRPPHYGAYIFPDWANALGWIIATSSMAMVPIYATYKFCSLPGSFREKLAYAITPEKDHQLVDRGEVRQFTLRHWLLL

The target in assay [2] is T1, Sodium-dependent dopamine transporter. The experiment in a line: Inhibition of [3H]dopamine uptake in DAT in rat striatum. Type of assay: tissue-based. Summed up:
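Rat striatal tissue; [3H]DA accumulation measured. Nonspecific uptake defined with 100 uM cocaine. Compounds dissolved in DMSO, final 0.5% DMSO. At least five triplicate concentrations spaced around IC50. Nonlinear curve fit, with Ki from Cheng-Prusoff. Mean ± SEM of 3–8 independent experiments done in triplicate.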

Assay [3] is filed under the species Rattus norvegicus. The experiment in a line: Ratio of Ki for NET to Ki for DAT in rat brain. In kind it is tissue-based.
The target in assay [4] is Sodium-dependent serotonin transporter (Rattus norvegicus, UniProt P31652). The experiment in a line: Inhibition of [3H]5HT uptake in SERT in rat cerebral cortex. In kind it is tissue-based. Summed up: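 Rat cerebral cortex; [3H]5-HT accumulation measured. Nonspecific uptake defined with 10 uM citalopram. Compounds dissolved in DMSO, final 0.5% DMSO. At least five triplicate concentrations spaced around IC50. Nonlinear fit, with Ki by Cheng-Prusoff. Mean ± SEM of 3–8 independent experiments in triplicate.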
Chain of Sodium-dependent serotonin transporter (P31652 whole entry): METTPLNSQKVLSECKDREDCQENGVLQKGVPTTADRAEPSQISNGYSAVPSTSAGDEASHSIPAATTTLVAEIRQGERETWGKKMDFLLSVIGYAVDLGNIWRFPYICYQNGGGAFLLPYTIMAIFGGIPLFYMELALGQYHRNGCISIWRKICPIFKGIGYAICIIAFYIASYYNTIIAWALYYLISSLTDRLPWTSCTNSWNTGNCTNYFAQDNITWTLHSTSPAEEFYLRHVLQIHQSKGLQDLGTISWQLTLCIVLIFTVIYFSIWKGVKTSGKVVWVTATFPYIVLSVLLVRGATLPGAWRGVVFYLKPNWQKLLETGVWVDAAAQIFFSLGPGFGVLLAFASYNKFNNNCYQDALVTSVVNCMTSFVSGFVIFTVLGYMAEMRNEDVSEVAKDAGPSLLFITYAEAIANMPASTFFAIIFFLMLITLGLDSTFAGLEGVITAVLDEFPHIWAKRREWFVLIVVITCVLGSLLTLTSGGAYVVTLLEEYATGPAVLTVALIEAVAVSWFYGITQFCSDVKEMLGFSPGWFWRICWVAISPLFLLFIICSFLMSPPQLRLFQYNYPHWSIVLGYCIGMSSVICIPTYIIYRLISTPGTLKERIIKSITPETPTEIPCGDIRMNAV

The species named for assay [5] is Rattus norvegicus. The experiment in a line: Ratio of Ki for SERT to Ki for DAT in rat brain. Type of assay: tissue-based.
For assay [6], the target named is Sodium-dependent dopamine transporter (Rattus norvegicus) (UniProt P23977). The experiment in a line: Ratio of [3H]DA uptake to [3H]WIN-binding to DAT in rat brain. Type of assay: tissue-based.
Chain of Sodium-dependent dopamine transporter (Rattus norvegicus) (P23977 whole entry): as the sequence (P23977 whole entry) above
For assay [7], the target named is Norepinephrine transporter (Rattus norvegicus, UniProt Q9WTR4). The experiment in a line: Inhibition of [3H]NE uptake in NET in rat cerebral cortex. Type of assay: tissue-based.
Chain of Norepinephrine transporter (Q9WTR4 whole entry): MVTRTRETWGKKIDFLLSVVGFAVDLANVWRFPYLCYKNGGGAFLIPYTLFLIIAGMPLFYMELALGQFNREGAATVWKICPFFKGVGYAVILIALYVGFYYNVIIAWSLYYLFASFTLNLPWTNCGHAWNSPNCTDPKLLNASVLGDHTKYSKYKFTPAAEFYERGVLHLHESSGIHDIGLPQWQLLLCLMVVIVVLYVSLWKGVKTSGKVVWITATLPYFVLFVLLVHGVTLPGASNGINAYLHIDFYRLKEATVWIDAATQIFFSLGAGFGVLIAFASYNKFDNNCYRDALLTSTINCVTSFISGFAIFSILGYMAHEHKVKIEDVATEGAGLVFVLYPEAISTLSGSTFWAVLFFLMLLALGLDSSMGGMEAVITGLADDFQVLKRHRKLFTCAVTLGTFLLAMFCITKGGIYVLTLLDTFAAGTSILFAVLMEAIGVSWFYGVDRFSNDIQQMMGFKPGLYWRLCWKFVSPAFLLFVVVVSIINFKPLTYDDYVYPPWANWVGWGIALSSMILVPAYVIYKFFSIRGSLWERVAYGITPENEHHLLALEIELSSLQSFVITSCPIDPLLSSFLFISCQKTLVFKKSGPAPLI

The structures appear in SMILES notation.

The Ki is the dissociation constant of the complex between target and ligand, obtained from inhibition or displacement. A high value points to lower affinity.

As for `COc1ccc(CN2CCN3C[C@@H]2CC[C@H]3C(c2ccccc2)c2ccccc2)cc1`, the Ki in assay [1] was found to be 22.5 nM; in assay [2] it was 18.4 nM.

For the compound `O[C@H](Cc1ccccc1)CN1CCN2C[C@@H]1CC[C@H]2C(c1ccccc1)c1ccccc1`, the Ratio Ki in assay [3] was determined as 8.8; in assay [5], 135; in assay [6] it was 0.56. The Ki in assay [1] stood at 148 nM; in assay [4], 11200 nM; in assay [2] it was 82.9 nM; in assay [7], 730 nM.

For the compound `O[C@@H](Cc1ccccc1)CN1CCN2C[C@@H]1CC[C@H]2C(c1ccccc1)c1ccccc1`, the figures for the Ratio Ki in assay [3], in assay [5] and in assay [6] were 15.4, 615 and 0.35, respectively. The Ki in assay [1] was determined as 47 nM; in assay [4], 10300 nM; in assay [2] it was 16.8 nM; in assay [7], 259 nM.

On to `N#Cc1ccc(CN[C@H]2CC[C@@H](C(c3ccccc3)c3ccccc3)NC2)cc1`, for which the figures for the Ki in assay [1] and in assay [2] were 11.3 nM and 9.1 nM, respectively.

With `O[C@H](CN1CCN2C[C@@H]1CC[C@H]2C(c1ccccc1)c1ccccc1)c1ccccc1`, the Ratio Ki worked out at 6.5 in assay [3], 35.7 in assay [5] and 0.25 in assay [6]. Besides, the Ki in assay [1] was found to be 1040 nM; in assay [4], 9510 nM; in assay [2] it was 266 nM; in assay [7] it was 1730 nM.

As to `O[C@@H](CCN1CCN2C[C@@H]1CC[C@H]2C(c1ccccc1)c1ccccc1)c1ccc(F)cc1`, the Ratio Ki in assay [3] came to 48.4; in assay [5], 172; in assay [6], 0.63. Also, the Ki was found to be 13.5 nM in assay [1], 1480 nM in assay [4], 8.63 nM in assay [2] and 418 nM in assay [7].

Consider `O[C@@H](CN[C@H]1CC[C@@H](C(c2ccccc2)c2ccccc2)NC1)Cc1ccccc1`, for which the figures for the Ki in assay [4], in assay [2] and in assay [7] were 1390 nM, 10.6 nM and 170 nM, respectively. The Ratio Ki in assay [6] was found to be 0.78.

As for `O[C@@H](CN[C@H]1CC[C@@H](C(c2ccccc2)c2ccccc2)NC1)c1ccc(F)cc1`, the values for the Ratio Ki in assay [3] and in assay [5] were 6 and 12.2, respectively. Moreover, the Ki was 2900 nM in assay [4] and 1440 nM in assay [7].

For the compound `O[C@@H](CN1CCN2C[C@@H]1CC[C@H]2C(c1ccccc1)c1ccccc1)c1ccccc1`, the Ratio Ki stood at 4.6 in assay [3], 63.2 in assay [5] and 0.89 in assay [6]. Moreover, the Ki came out at 228 nM in assay [1], 12900 nM in assay [4], 204 nM in assay [2] and 954 nM in assay [7].

Turning to `O[C@H](CN1CCN2C[C@@H]1CC[C@H]2C(c1ccccc1)c1ccccc1)c1ccc(F)cc1`, the Ratio Ki was 4.5 in assay [3], 45.9 in assay [5] and 0.24 in assay [6]. In addition, the inhibition constant (Ki) in assay [1] amounted to 649 nM; in assay [4], 7340 nM; in assay [2], 160 nM; in assay [7], 728 nM.

As for `O[C@H](CCN1CCN2C[C@@H]1CC[C@H]2C(c1ccccc1)c1ccccc1)c1ccc(F)cc1`, the Ratio Ki in assay [3] was found to be 9.2; in assay [5], 284; in assay [6], 2.1. Further, the Ki in assay [1] came to 19.9 nM; in assay [4], 11900 nM; in assay [2] it was 41.8 nM; in assay [7], 388 nM.

For `O[C@H](CN[C@H]1CC[C@@H](C(c2ccccc2)c2ccccc2)NC1)Cc1ccccc1`, the Ratio Ki is 9.1 in assay [3], 103 in assay [5] and 0.87 in assay [6]. Besides, the Ki in assay [1] amounted to 28.9 nM; in assay [4], 2600 nM; in assay [7], 231 nM.

Regarding `O[C@@H](CN1CCN2C[C@@H]1CC[C@H]2C(c1ccccc1)c1ccccc1)c1ccc(F)cc1`, the figures for the Ratio Ki in assay [3], in assay [5] and in assay [6] were 4.7, 111 and 0.46, respectively. The Ki in assay [1] came out at 142 nM; in assay [4], 7410 nM; in assay [2], 66.5 nM; in assay [7], 319 nM.
